Source: article PMC9425296 (Journal of the American Chemical Society, 2022)
*1 amine or outer side, *2 acyl side, *3 side chain or, on linkers, in order; H or OH if unused. Where a SMILES comes first, the peptide text is derived from it. Bridges are numbered along the chain shown (N, C = ends). [ ]: non-standard residue; d: D form. X1 = O=C([C@@H]1C[C@H](SCc2cccc(C[*:3])c2)CN1[*:1])[*:2]

Tests used:
[1] = system: OVCAR8 cells (p62, LC3B, GABARAP); experiment: Western blot of autophagy markers in OVCAR8 cells; format: cell-based; settings: OVCAR8, 25 μM peptide plus 10 μM cisplatin, 48 h
[2] = system: five human paralogs in the GABARAP/LC3 family (GABARAP, GABARAP-L1, GABARAP-L2, LC3A, LC3B); experiment: FP binding across human LC3/GABARAP paralogs; settings: fluorescein-tagged peptide
Outline: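 Fluorescence polarization with N-terminally fluorescein-labelled peptides titrated against each recombinant protein (GABARAP, GABARAP-L1, GABARAP-L2, LC3A, LC3B). Kd values come from the FP binding data. Results are the average and standard error of the mean of three or more independent trials.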

CC(C)C[C@H](NC(=O)[C@@H]1CSCc2cccc(c2)CS[C@H]2C[C@@H](C(=O)N[C@@H](Cc3ccc(O)cc3)C(=O)N[C@@H]([C@@H](C)O)C(=O)N[C@@H](Cc3c[nH]c4ccccc34)C(=O)N[C@@H](CCC(=O)O)C(=O)N1)N(C(=O)[C@H](C)NC(=O)[C@@H](N)CC(=O)O)C2)C(=O)N[C@@H](C)C(=O)N[C@@H](Cc1c[nH]c2ccccc12)C(=O)N1CCC[C@H]1C(N)=O [MP3-meta] (H-DA[X1]YTWECLAWP-NH2; thioether 3-8; N-terminus and C-terminus assumed)
LC3B-I level compared to cells treated with cisplatin alone [1]: increased LC3B-I
binding to GABARAP and GABARAPL1 (in words) [2]: low-to-mid nanomolar range
binding to GABARAP-L2, LC3A and LC3B (in words) [2]: mostly in the micromolar range
